# This is a sample that favours compounds with a hit; in the whole collection about 9% have one here.
# D1 allo mod: D1 dopamine receptor (human) allosteric modulation. HEK293 D1, CRE-luciferase, dopamine EC30 potentiation; actives deviate in either direction. B-score at 10 µM. 58,000 tested, 5.9% active. AID 641;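 active = luminescence count or its row- and column-corrected plate score outside the 99.7% band of the plate's sample wells, on either side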
# AP ELISA ortho: orthogonal test for alternative complement pathway inhibitors; Human serum alternative complement pathway, LPS-coated ELISA, C3 deposition; tested in compound mixtures; inhibition, % at 5 µM; 62,000 tested, 0.08% active;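 active = inhibition above 30% in each of the two pooled mixtures holding the compound, so the lower value exceeds 30%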;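 note: 0% = serum in Mg-EGTA without compound and 100% = EDTA serum blank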
#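 Medium: diluted human serum in Mg2+-EGTA GVB++. Assay system: human serum complement alternative pathway, C3 deposition onto LPS. Also added: Plate-bound LPS. Technique: Anti-C3 ELISA, OD 450 nm. Measure: percent inhibition. Incubation: 1 h at 37 °C. Dosing: 5 µM each compound, pools of ten, 50 µM per pool.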
# Htt clearance: compounds clearing mutant huntingtin protein | HeLa Exon1htt(103Q)mCFP, aggregate imaging; zero = plate's median compound well | inhibition, % at 1.5 µM | 47,000 tested, 0.42% active | AID 853;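 active = inhibition of aggregate fluorescence above about 70%, also judged a hit by eye on the cell image, limit read from the data, passing the limit was not always enough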;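 note: cells exposed to compound for three days before fixation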
# M1 ag: M1 muscarinic receptor agonism; B-score at 10 µM; 64,000 tested, 3% active; CHO-M1 cells, Fluo-4 calcium fluorescence, agonist mode; active compounds read high;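 active = fluorescence rise, raw or as B-score row- and column-corrected plate score, outside the 99.7% band of its plate's samples, either direction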
# M1 antag: blocks the rat M1 muscarinic receptor response to acetylcholine; B-score at 10 µM; P08482; CHO-M1 cells, Fluo-4 calcium, ACh EC80 antagonist mode; active compounds read low; 64,000 tested, 3.4% active;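 active = calcium fluorescence response, raw or row-and-column corrected B-score, differing from the plate sample mean either way at a set confidence level, mostly lower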
# Target sequence (P08482 whole entry, looked up): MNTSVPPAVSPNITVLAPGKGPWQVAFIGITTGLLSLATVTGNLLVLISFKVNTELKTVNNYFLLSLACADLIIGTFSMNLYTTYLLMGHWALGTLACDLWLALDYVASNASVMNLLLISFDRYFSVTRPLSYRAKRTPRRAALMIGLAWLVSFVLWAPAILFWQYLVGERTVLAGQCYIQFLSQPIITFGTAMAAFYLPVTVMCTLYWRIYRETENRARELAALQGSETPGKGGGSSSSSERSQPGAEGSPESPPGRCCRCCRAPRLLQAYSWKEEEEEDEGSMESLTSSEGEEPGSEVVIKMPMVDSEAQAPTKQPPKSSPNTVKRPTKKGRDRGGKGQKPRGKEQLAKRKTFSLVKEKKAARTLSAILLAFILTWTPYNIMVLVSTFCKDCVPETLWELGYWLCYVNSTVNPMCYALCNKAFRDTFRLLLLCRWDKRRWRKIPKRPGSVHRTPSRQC
# Active calls of the source: *; . = no result given.
SMILES,D1 allo mod,AP ELISA ortho,Htt clearance,M1 ag,M1 antag
CCc1c(C(C)O)oc2ccc3c(C)cc(=O)oc3c12 (centres undefined),0.91,-6,-16,-0.015,-0.93
CCCCn1c(=NC(C)=O)c(C#N)cc2c(=O)n3cccc(C)c3nc21,-0.078,1,.,21*,0.049
O=C(Cc1cccs1)Nc1nnc(CCc2ccccc2)s1,-0.17,4,-26,0.47,0.3
COc1ccccc1C(=O)N(Cc1nc(-c2ccc(Cl)cc2)no1)C(C)C,-0.41,17,20,-0.33,-0.53
O=S(=O)(NCc1ccco1)N1CCOCC1,-0.67,3,0,-0.53,-0.44
CCC(C)C(NC(=O)c1ccccc1NC(=O)c1ccc(OC)cc1)C(=O)NCc1ccco1 (centres undefined),-4.7*,13,1,1.2,0.15
Cc1cc(C)c2c3c(c(-c4ccccc4)n2n1)c(=O)n(C)c(=O)n3C,5.6*,2,.,0.74,-0.27
COc1ccc(CNC(=O)CN(Cc2ccccc2)C(=O)c2csnn2)cc1,.,.,-40,.,.
Cc1sc2ncnc(OCC(=O)NCc3cccs3)c2c1C,0.34,15,12,0.52,0.072
CCCn1c(CN2CCN(c3cccc(Cl)c3)CC2)nc2c1c(=O)n(C)c(=O)n2C,-2.8,23,.,11*,-2.5*
CCC(CC)C(=O)Nc1cc(C)cc(C)c1,-0.011,1,.,-0.033,3.3*
O=C(CSCC(=O)N1CCN(c2ccccc2)CC1)Nc1nc(-c2ccc(Cl)s2)cs1,.,.,-9,.,.
CCCCCCn1c(N2CCC(C)CC2)nc2c1c(=O)[nH]c(=O)n2C,18*,16,7,-1.4,-0.4
COc1ccc(CCN2C(=O)CC(N3CCN(c4ccccn4)CC3)C2=O)cc1OC (centres undefined),0.18,33*,.,0.15,0.14
COc1ccc2nc(NC(=O)C3COc4ccccc4O3)sc2c1 (centres undefined),-4.8*,15,.,0.14,-1.5
CCC1Cc2c(nc3c4c(nc(N5CCOCC5)c(C#N)c24)NC(C)=N3)O1 (centres undefined),4.2*,5,25,1,-0.12
Cc1cccn2c(=O)c3cc(C#N)c(=NC(=O)c4ccncc4)n(Cc4ccco4)c3nc12,0.19,7,.,6.6*,0.011
O=C(Nc1ccc(S(=O)(=O)N2CCc3ccccc3C2)cc1)C1CCCO1 (centres undefined),0.3,7,.,-0.1,-0.049
O=C(NCCc1csc(-c2ccccc2)n1)c1cccs1,-5.1*,10,.,0.0023,-0.24
CCSCCOC(=O)C1=C(C)NC2=C(C(=O)CCC2)C1c1coc2ccccc2c1=O (centres undefined),0.38,9,16,0.72,0.6
Cc1ccc(NC(=O)c2cc(NC(=O)C3CC=CCC3C(=O)O)ccc2N2CCOCC2)cc1Cl (centres undefined),.,.,21,.,.
COCc1nc2ccccc2n1CCOc1ccccc1OC,-0.35,-3,-35,-0.18,-0.44
CCN(CC)CCCNC(=O)C1c2ccccc2C(=O)N(C)C1c1ccc(OC)cc1 (centres undefined),-0.57,22,-27,0.83,-0.35
CCOc1ccccc1NC(=O)CCN1CCN(S(=O)(=O)c2ccc(Br)cc2)CC1,-0.13,4,-5,1,0.75
Cc1occc1-c1nnc(SCC(=O)N2CCCc3ccccc32)n1Cc1ccco1,-2.6*,-1,.,0.66,-0.089
SMILES,D1 allo mod,AP ELISA ortho,Htt clearance,M1 ag,M1 antag
O=C(NCCC1=CCCCC1)C1CCN(S(=O)(=O)c2cccc3nsnc23)CC1,-1.2,11,-50,-0.18,-0.16
CC1CN=C(c2cccn2Cc2ccc(F)cc2Cl)O1 (centres undefined),-0.045,0,-1,0.54,-0.16
C=CCn1nnnc1SCC(=O)Nc1cccc(OC)c1,0.081,25,.,-0.66,11*
Cc1ccc(-n2c(-c3ccncc3)nnc2-c2cccs2)cc1,7*,9,53,0.97,0.91
Cc1cc(NCCCn2ccnc2)n2ncc(-c3ccccc3)c2n1,-6.4*,11,10,-0.043,-0.4
CN=C(C)c1c(O)c2ccccc2oc1=O,.,.,-40,.,.
C=C(C)Cn1c(N2CC(C)CC(C)C2)nc2c1c(=O)[nH]c(=O)n2C (centres undefined),7*,4,.,1.2,0.36
CCCCCCNC(=O)C(C#N)c1nc2ccccc2nc1N1CCCC1 (centres undefined),-1.1,-5,-5,-0.099,1.1*
Cc1oc(-c2ccc3c(c2)OCCO3)cc1C(=O)NC(CCC(=O)O)C(=O)O (centres undefined),-0.95,-2,9,-0.21,0.99
COc1ccc(OC)c(S(=O)(=O)N2CCC(C(=O)Nc3cccc(C)c3)CC2)c1,.,.,2,.,.
CCOc1ccccc1C(=O)N1CCN(C(c2ccccc2)c2ccccc2)CC1,.,.,-26,.,.
CC(C)c1ccc2oc(=O)cc(CN3CCN(c4ccc(F)cc4)CC3)c2c1,0.059,40*,28,-1.4,0.44
O=C(COc1ccc(Cl)cc1)N1CCN(c2ncccn2)CC1,0.8,3,.,0.1,0.0038
CC1CCCCN1CCNC(=O)c1ccc2c(=O)n(CCc3ccccc3)c(=O)[nH]c2c1 (centres undefined),-3.7*,-6,.,-1.4,-0.85

# Compound activity from PubChem BioAssay.
